Most compounds without a hit are left out; they make up all but 1.8% or so of the library.
CHRM5 antagonist – blocks acetylcholine activation of human M5 receptor; P08912; CHO-hM5 cells, Fluo-8 calcium fluorescence, ACh EC80; inhibition, % at 3 µM; actives 0.59% (n = 360,000); AID 624040;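 active = inhibition above a per-plate cutoff, the mean of that plate's test compounds plus 3 SD, cut at about 27% in these data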;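 note: 0% = acetylcholine EC80 with DMSO and 100% = DMSO without agonist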
Target sequence (P08912 whole entry, looked up): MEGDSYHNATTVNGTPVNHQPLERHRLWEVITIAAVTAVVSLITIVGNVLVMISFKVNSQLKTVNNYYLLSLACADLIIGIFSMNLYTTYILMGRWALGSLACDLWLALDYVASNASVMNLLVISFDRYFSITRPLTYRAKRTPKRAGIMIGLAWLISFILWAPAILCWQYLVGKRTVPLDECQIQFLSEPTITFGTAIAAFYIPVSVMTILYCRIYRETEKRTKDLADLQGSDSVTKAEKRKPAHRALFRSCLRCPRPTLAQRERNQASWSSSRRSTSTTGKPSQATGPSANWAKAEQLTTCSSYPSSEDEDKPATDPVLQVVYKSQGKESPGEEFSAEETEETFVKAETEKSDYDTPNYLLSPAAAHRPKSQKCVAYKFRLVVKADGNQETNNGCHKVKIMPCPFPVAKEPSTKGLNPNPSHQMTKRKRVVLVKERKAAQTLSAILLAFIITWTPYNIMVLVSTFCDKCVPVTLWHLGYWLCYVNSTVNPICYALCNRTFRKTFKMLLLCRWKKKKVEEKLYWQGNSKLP
CHRM5 agonist – CHRM5 agonism in calcium assay. actives 0.19% (n = 360,000). P08912. activation, % at 3 µM. CHO-K1 hM5 cells, Fluo-8 calcium fluorescence; 0% DMSO wells, 100% maximal acetylcholine response. AID 624037;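 active = activation above the run's mean over test compounds plus 3 SD, cut at about 23% in these data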;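 note: signal is peak over basal fluorescence ratio across the kinetic read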
M5 PAM – positive allosteric modulators of human muscarinic M5 receptor | P08912 | CHO-K1 hM5, Fluo-8 calcium, ACh EC20 PAM; 0% = ACh EC20, 100% = ACh EC100 | activation, % at 3 µM | actives 0.3% (n = 360,000) | AID 624038;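 active = activation above the run cutoff, the mean activation of all test compounds plus 3 SD, cut at about 18% in these data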
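Replicates: One well per compound, no replicates | System: Human M5 receptor in CHO-K1 cells | Benchmarks: Low control EC20 acetylcholine (0%), high control EC100 acetylcholine (100%) | Probe or stimulus: Acetylcholine, EC20 level | Times: Fluo-8 loading 80 min at 37 °C plus 30 min room temperature | Signal: Intracellular calcium via Fluo-8 fluorescence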
M4 ag – agonists of human muscarinic M4 receptor (CHRM4); CHO-K1 hM4/Gqi5, Fluo-8 calcium fluorescence; vehicle 0%, full acetylcholine response 100%; P08173; AID 624127; activation, % at 3 µM; actives 0.14% (n = 360,000);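 active = activation above the run mean over all test wells plus 3 SD, cut at about 32% in these data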;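 note: peak over basal fluorescence ratio per well then scaled between controls; 0% = DMSO wells and 100% = acetylcholine at EC100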
M4 PAM – potentiates acetylcholine response at human M4 receptor | CHO-K1 hM4/Gqi5, Fluo-8 calcium fluorescence, ACh EC20; 0% = ACh EC20, 100% = maximal ACh | actives 0.4% (n = 360,000) | activation, % at 3 µM | P08173;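 active = activation above its plate's cutoff, the mean activation of sample wells plus 3 SD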
CHRM4 antagonist – CHRM4 antagonism in calcium assay; P08173; CHO-hM4 cells, ACh EC80, Fluo-8 calcium fluorescence; inhibition, % at 3 µM; actives 0.73% (n = 360,000); AID 624125;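 active = inhibition above its plate's cutoff, the mean inhibition of sample wells plus 3 SD, cut at about 27% in these data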;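 note: 0% = acetylcholine EC80 with DMSO and 100% = DMSO without agonist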
An asterisk follows results filed as active.

`CCN1CCN(C(=O)c2ccc(Cl)c(S(=O)(=O)N(C)c3ccccc3)c2)CC1` gave CHRM5 antagonist -2, CHRM5 agonist 0, M5 PAM 5, M4 ag 3, M4 PAM 20* and CHRM4 antagonist -1.
`CCOc1ccccc1NC(=O)c1cc(C(=O)Nc2ccccc2OCC)cc(N2C(=O)CCC2=O)c1` gave CHRM5 antagonist 29*, CHRM5 agonist -1, M5 PAM -17, M4 ag 9, M4 PAM -9 and CHRM4 antagonist 3.
For Cc1cc(Br)c2nc(-c3ccccc3)c(Cc3cccc(Cl)c3)n2c1 the results were CHRM5 antagonist 6, CHRM5 agonist -3, M5 PAM -7, M4 ag -1, M4 PAM 0 and CHRM4 antagonist -3.
Screening O=C(NCCN1CCN(c2cccc(Cl)c2)CC1)Nc1ccccc1 returned CHRM5 antagonist 1, CHRM5 agonist -4, M5 PAM -7, M4 ag 5, M4 PAM -13 and CHRM4 antagonist 2.
`CCc1nc2c(OCc3ccc(C(F)(F)F)cc3)cccn2c1N(C)C(=O)c1ccncc1` gave CHRM5 antagonist 3, CHRM5 agonist -2, M5 PAM -5, M4 ag 2, M4 PAM 4 and CHRM4 antagonist -7.
`CC(C)(C)CNC(=O)c1cccc2c1C(=O)c1ccc(N3CCCC3)cc1S2(=O)=O` gave CHRM5 antagonist 12, CHRM5 agonist 22, M5 PAM -22, M4 ag 39*, M4 PAM -15 and CHRM4 antagonist 13.
Screening CCCCNc1c(-c2ccc(SC(C)CC)cc2)nc2ccccn12 (configuration not stated) returned CHRM5 antagonist 25, CHRM5 agonist -1, M5 PAM -29, M4 ag 11, M4 PAM -12 and CHRM4 antagonist 45*.
COc1ccc(NC(=O)c2cc(S(=O)(=O)Nc3ccc(OC)cc3)cs2)cc1 was read as CHRM5 antagonist 16, CHRM5 agonist 2, M5 PAM -17, M4 ag 10, M4 PAM -23 and CHRM4 antagonist 15.
For CC(C)(C)NCCC(O)c1cc(C(F)(F)F)nc2c(C(F)(F)F)cccc12 (configuration not stated) the results were CHRM5 antagonist 3, CHRM5 agonist 4, M5 PAM 5, M4 ag 14, M4 PAM -3 and CHRM4 antagonist -2.
`COc1ccc(CN2CCCC(C(=O)c3ccc4c(c3)OCO4)C2)c(F)c1` (configuration not stated) gave CHRM5 antagonist -2, CHRM5 agonist -10, M5 PAM -14, M4 ag 4, M4 PAM -14 and CHRM4 antagonist 61*.
`Cc1cc(C)n(-c2nc3c(c(=O)[nH]c(=O)n3C)n2CC(O)COc2ccc(Cl)cc2Cl)n1` (configuration not stated) gave CHRM5 antagonist -2, CHRM5 agonist -10, M5 PAM 22*, M4 ag 0, M4 PAM -1 and CHRM4 antagonist -11.
Screening CCCCCCCCCCOC(=O)Cn1c(COc2ccccc2OC)[n+](C)c2ccccc21 returned CHRM5 antagonist 45*, CHRM5 agonist -25, M5 PAM -30, M4 ag 7, M4 PAM -16 and CHRM4 antagonist 58*.
Screening COc1ccc(CN2C(=O)CCC2(C)c2nnnn2Cc2ccccc2)cc1 (configuration not stated) returned CHRM5 antagonist 13, CHRM5 agonist 2, M5 PAM 3, M4 ag 1, M4 PAM 3 and CHRM4 antagonist -1.
For Cc1ccc(S(=O)(=O)N2CCC(C)CC2)cc1[N+](=O)[O-] the results were CHRM5 antagonist -8, CHRM5 agonist -2, M5 PAM 6, M4 ag 1, M4 PAM 10 and CHRM4 antagonist -8.
Screening COc1cc(Cl)c(C)cc1NC(=O)CCCn1c(=O)oc2ccccc21 returned CHRM5 antagonist 2, CHRM5 agonist -2, M5 PAM 7, M4 ag 1, M4 PAM 30* and CHRM4 antagonist -12.
For COc1cccc(-c2nc(CS(=O)(=O)CC(=O)N3CCN(C)CC3)c(C)o2)c1 the results were CHRM5 antagonist -4, CHRM5 agonist 52*, M5 PAM -22, M4 ag 2, M4 PAM 1 and CHRM4 antagonist -26.
For COC(=O)c1ccc(Cn2c(C)c(C(=O)Nc3cccc(Oc4ccccc4)c3)sc2=O)o1 the results were CHRM5 antagonist 19, CHRM5 agonist 8, M5 PAM -18, M4 ag 19, M4 PAM -5 and CHRM4 antagonist 3.
Screening N#Cc1ccccc1OCCCN1CCC(C(O)(c2ccccc2)c2ccccc2)CC1 returned CHRM5 antagonist 11, CHRM5 agonist -3, M5 PAM -20, M4 ag 14, M4 PAM -13 and CHRM4 antagonist 27*.
For Cc1cc2c(cc1C)-n1nnnc1C(N(C)Cc1ccccc1)C(=O)N2 (configuration not stated) the results were CHRM5 antagonist 2, CHRM5 agonist 2, M5 PAM -8, M4 ag 11, M4 PAM -13 and CHRM4 antagonist -9.
Screening CC(=O)Nc1ccc(N/C(N)=N/c2nc(C)cc(C)n2)cc1 returned CHRM5 antagonist -3, CHRM5 agonist -3, M5 PAM 4, M4 ag 0, M4 PAM -6 and CHRM4 antagonist 1.
Screening Cc1nc2ccccc2nc(C)c1=NOCc1ccc(C#N)cc1 returned CHRM5 antagonist 4, CHRM5 agonist 0, M5 PAM 5, M4 ag 2, M4 PAM 19* and CHRM4 antagonist -1.
`O=c1c2c(nc3nc(CCc4ccccc4)[nH]n13)CCC2` gave CHRM5 antagonist -6, CHRM5 agonist -4, M5 PAM 22*, M4 ag -1, M4 PAM 7 and CHRM4 antagonist -12.
For O=C(Nc1cccc(NC(=O)c2ccccc2Cl)c1)c1ccco1 the results were CHRM5 antagonist -2, CHRM5 agonist -1, M5 PAM -2, M4 ag 8, M4 PAM 0 and CHRM4 antagonist -9.
Screening COc1ccc(Cl)cc1C(=O)NCC(c1ccco1)N1CCCC1 (configuration not stated) returned CHRM5 antagonist 1, CHRM5 agonist -7, M5 PAM -2, M4 ag 1, M4 PAM -8 and CHRM4 antagonist 4.
Screening N=C1N(/N=C/c2ccccc2)C(=Nc2ccccc2)C(=S)N1c1ccccc1 returned CHRM5 antagonist -4, CHRM5 agonist -2, M5 PAM 0, M4 ag 1, M4 PAM -26 and CHRM4 antagonist 55*.

Compound activity deposited in PubChem by The Scripps Research Institute Molecular Screening Center.
